Experiment [1] concerns K562. Put plainly: Cytotoxicity against human K562 cells after 72 hrs by SRB assay. Format: functional, cell-based. To be noted: K562, 72 h. The method, boiled down: (§1)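 Human tumor cells seeded in 96-well plates 24 h before treatment, then exposed continuously to a range of compound concentrations for 72 h. Inhibition of cell proliferation read by SRB or MTT staining as named in each line. IC50 derived. Adriamycin (ADR) included as positive control.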
Background: The SRB assay estimates cell density from bound dye.

The subject of experiment [2] is K562. Put plainly: Cytotoxicity against human K562 cells after 72 hrs by MTT assay. The format is functional, cell-based. To be noted: K562, 72 h. The method, boiled down: as §1
Background: Tetrazolium dyes change colour on reduction, which living cells bring about.

In experiment [3] the test system is Bel-7402. Put plainly: Cytotoxicity against human Bel7402 cells after 72 hrs by SRB assay. Format: functional, cell-based. The following applies: Bel-7402, 72 h. The method, boiled down: as §1
The subject of experiment [4] is Bel-7402. Put plainly: Cytotoxicity against human Bel7402 cells after 72 hrs by MTT assay. To be noted: Bel-7402, 72 h. Format: functional, cell-based. Summed up: as §1
Experiment [5] relates to A549. Description: Cytotoxicity against human A549 cells after 72 hrs by SRB assay. Format: functional. The method, boiled down:
as §1

The test system of experiment [6] is A549. Description: Cytotoxicity against human A549 cells after 72 hrs by MTT assay. The format is functional, cell-based. To be noted: A549, 72 h. The method, boiled down:
as §1

In brackets after ≈: the same amount, converted by molar mass.

Take `COc1cccc2c1C(=O)c1c(O)c3c(c(O)c1C2=O)C[C@@](O)(C(=O)CO)C[C@@H]3O[C@H]1C[C@H](N)[C@H](O)[C@H](C)O1` [DOXORUBICIN]: the IC50 worked out at 0.011 µg/mL (≈ 0.0202 µM) with K562 [1]; 0.011 µg/mL (≈ 0.0202 µM) in the experiment on K562 [2]; 0.01 µg/mL (≈ 0.0184 µM) in the experiment with Bel-7402 [3]; 0.01 µg/mL (≈ 0.0184 µM) in the experiment with Bel-7402 [4]; 0.025 µg/mL (≈ 0.046 µM) with A549 [6]. In the experiment on A549 [5], this compound yielded an IC of 0.025 µg/mL.

For the compound `CC1=CC[C@@H]([C@@H](C)[C@@H]2CC=C3[C@@H]4CC[C@H]5C(C)(C)O[C@@H]6CC(=O)O[C@@]65C[C@@]4(OC=O)CC[C@@]32C)OC1=O` [KADCOCCILACTONE D], the half-inhibitory concentration (IC50) in the experiment with K562 [1], in the experiment with K562 [2], in the experiment with Bel-7402 [3], in the experiment with Bel-7402 [4] and in the experiment on A549 [6] was over 100 µg/mL throughout. In the experiment with A549 [5], this compound had an IC of over 100 µg/mL.

As to `CC(=O)O[C@@H]1C[C@H]2C(C)(C)O[C@@H]3CC(=O)O[C@@]32C[C@@]2(O)CC[C@]34O[C@H](C5CC(C)C(=O)O5)[C@@H](C)[C@H]3C[C@H](O)[C@]4(C)[C@H]12` (stereo partly drawn) [KADCOCCILACTONE H], the IC50 with K562 [1], in the experiment with K562 [2], in the experiment on Bel-7402 [3], with Bel-7402 [4] and with A549 [6] was over 100 µg/mL in each case. Also, the IC with A549 [5] is over 100 µg/mL.

For `CC1=CC[C@@H]([C@@H](C)[C@]2(O)CC[C@@]3(C)[C@@H]4CC[C@H]5C(C)(C)O[C@@H]6CC(=O)O[C@@]65C[C@@]4(O)CC[C@@]32C)OC1=O` [KADCOCCILACTONE A], the IC50 with K562 [1] was over 100 µg/mL; in the experiment with K562 [2], over 100 µg/mL; with Bel-7402 [3], 36.4 µg/mL (≈ 70.5 µM); in the experiment on Bel-7402 [4] it was 36.4 µg/mL (≈ 70.5 µM); in the experiment with A549 [6], over 100 µg/mL. This compound also registered an IC in the experiment with A549 [5] of over 100 µg/mL.

For the compound `CC1=CC([C@H]2O[C@@]34[C@H](C[C@@H]5O[C@@]53[C@@H]3[C@H](O)C[C@H]5C(C)(C)O[C@@H]6CC(=O)O[C@@]65C[C@@]3(O)C[C@@H]4O)[C@@H]2C)OC1=O` (stereo partly drawn) [KADCOCCILACTONE J], the IC50 in the experiment with K562 [1], with K562 [2], with Bel-7402 [3], with Bel-7402 [4] and in the experiment with A549 [6] was over 100 µg/mL each time. Further, the IC with A549 [5] was over 100 µg/mL.

As for `CC1=C[C@@H]([C@@H](O)[C@@H](C)[C@H]2CC=C3[C@@H]4CC[C@H]5C(C)(C)O[C@@H]6CC(=O)O[C@@]65C[C@@]4(O)CC[C@@]32C)OC1=O` [KADCOCCILACTONE E], the IC50 in the experiment on K562 [1], with K562 [2], in the experiment with Bel-7402 [3], in the experiment with Bel-7402 [4] and in the experiment with A549 [6] was over 100 µg/mL in each case. The compound also came in with an IC in the experiment with A549 [5] of over 100 µg/mL.

`CC(=O)O[C@H]1C[C@@H]2[C@H](C)[C@@H](C3CC(C)C(=O)O3)O[C@@]23CC[C@]2(O)C[C@]45OC(=O)C[C@H]4OC(C)(C)[C@@H]5C[C@@H](O)[C@H]2[C@@]13C` (stereo partly drawn) [KADCOCCILACTONE I]: the IC50 with K562 [1], in the experiment on K562 [2], with Bel-7402 [3], in the experiment with Bel-7402 [4] and in the experiment with A549 [6] was over 100 µg/mL in each case. The IC with A549 [5] was over 100 µg/mL.

As to `CC1=C[C@@H]([C@@H](O)[C@@H](C)[C@]23CC[C@@]4(CO2)[C@@H]2CC[C@H]5C(C)(C)O[C@@H]6CC(=O)O[C@@]65C[C@@]2(O)CC[C@@]43C)OC1=O` [KADCOCCILACTONE G], the IC50 in the experiment with K562 [1], in the experiment on K562 [2], in the experiment on Bel-7402 [3], in the experiment on Bel-7402 [4] and in the experiment with A549 [6] was over 100 µg/mL throughout. In the experiment with A549 [5], this compound showed an IC of over 100 µg/mL.

Take `CC(=O)O[C@@H]1C[C@]2(C)[C@@H]([C@H](C)[C@H]3CC=C(C)C(=O)O3)CC[C@@]2(C)CCC[C@H]2C(C)(C)O[C@@H]3CC(=O)O[C@@]32CC1=O` [KADSUPHILACTONE A]: the IC50 in the experiment on K562 [1] was 50.3 µg/mL (≈ 90 µM); in the experiment on K562 [2], 50.3 µg/mL (≈ 90 µM); in the experiment with Bel-7402 [3], over 100 µg/mL; in the experiment on Bel-7402 [4] it was over 100 µg/mL; with A549 [6] it was 96.6 µg/mL (≈ 173 µM). In addition, in the experiment with A549 [5], the IC was found to be 96.6 µg/mL.

As for `CC1=CC[C@@H]([C@@H](C)[C@@H]2CC[C@]3(O)[C@@H]4CC[C@H]5C(C)(C)O[C@@H]6CC(=O)O[C@@]65C[C@@]4(O)CC[C@]23C)OC1=O` [KADCOCCILACTONE B], the IC50 in the experiment with K562 [1], in the experiment on K562 [2], in the experiment with Bel-7402 [3], with Bel-7402 [4] and with A549 [6] was over 100 µg/mL each time. In the experiment on A549 [5], the IC is over 100 µg/mL.

As to `CC(=O)O[C@H]1CC([C@H](C)[C@H](O)[C@@H]2C[C@H](C)C(=O)O2)=C2CC[C@]3(O)C[C@]45OC(=O)C[C@@]4(O)OC(C)(C)[C@@H]5CC[C@H]3[C@]21C` [KADCOCCILACTONE F], the IC50 in the experiment with K562 [1], in the experiment on K562 [2], with Bel-7402 [3], in the experiment on Bel-7402 [4] and with A549 [6] was over 100 µg/mL in each case. This compound returned an IC in the experiment with A549 [5] of over 100 µg/mL.

Turning to `CC1=CC[C@@H]([C@@H](C)[C@@H]2CC[C@@]3(CO)[C@@H]4CC[C@H]5C(C)(C)O[C@@H]6CC(=O)O[C@@]65C[C@@]4(O)CC[C@]23C)OC1=O` [KADCOCCILACTONE C], the IC50 was 53.3 µg/mL (≈ 103 µM) in the experiment with K562 [1]; 53.3 µg/mL (≈ 103 µM) in the experiment with K562 [2]; over 100 µg/mL in the experiment with Bel-7402 [3]; over 100 µg/mL in the experiment with Bel-7402 [4]; over 100 µg/mL in the experiment with A549 [6]. The same compound came in with an IC in the experiment with A549 [5] of over 100 µg/mL.

For `CC1=C[C@H]([C@H](O)[C@H](C)[C@@H]2C[C@H]3O[C@]34[C@@H]3CC[C@@H]5C(C)(C)O[C@H]6CC(=O)O[C@]65C[C@]3(O)CC[C@@]24C)OC1=O` [MICRANDILACTONE B], the half-maximal inhibitory concentration (IC50) with K562 [1], in the experiment on K562 [2], in the experiment with Bel-7402 [3], in the experiment on Bel-7402 [4] and in the experiment with A549 [6] was over 100 µg/mL throughout. In the experiment with A549 [5], this compound showed an IC of over 100 µg/mL.

Broadly, the IC50 is the concentration needed to halve the response being measured. A lower IC50 goes with higher potency.

These data come from ChEMBL document CHEMBL1155114, “Kadcoccilactones A-J, triterpenoids from Kadsura coccinea” (J Nat Prod, 2008).
